KCNQ1 act – potentiators or activators of KCNQ1 channel, primary screen, cell-based, thallium flux, high-throughput | CHO-K1 KCNQ1, thallium flux FluxOR fluorescence; active compounds read high | B-score at 10 µM | hit rate 0.35% among 310,000 | AID 2648, 2010;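 active = fluorescence ratio B-score, a plate-corrected score, at least three library SD, with initial intensity B-score within 5 SD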
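Assay system: CHO-K1 cells stably expressing KCNQ1; Medium: assay buffer with matched DMSO; Also added: K+/Tl+ depolarizing stimulus; Dosing: single dose; Timing: dye 90 min, compound 20 min, room temperature; Measured by: kinetic FluxOR thallium fluorescence, 10-s 1-Hz baseline, 110-s post-stimulus read; Read-out: peak-minus-minimum fluorescence over initial fluorescence, negative-control normalized, B-scored.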
KCNK3 block – human KCNK3 channel inhibitors, primary screen, CHO cells, FluxOR thallium flux, B-score; Potassium channel subfamily K member 3 (Homo sapiens), O14649; FluxOR fluorescence; active compounds read low; B-score at 10 µM; hit rate 0.84% among 340,000;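 active = B-score under library mean minus 4 SD, starting fluorescence ratio at most library mean plus 5 SD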;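 also: more negative B-score means stronger inhibition of thallium flux through KCNK3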
Target sequence (O14649 whole entry, looked up): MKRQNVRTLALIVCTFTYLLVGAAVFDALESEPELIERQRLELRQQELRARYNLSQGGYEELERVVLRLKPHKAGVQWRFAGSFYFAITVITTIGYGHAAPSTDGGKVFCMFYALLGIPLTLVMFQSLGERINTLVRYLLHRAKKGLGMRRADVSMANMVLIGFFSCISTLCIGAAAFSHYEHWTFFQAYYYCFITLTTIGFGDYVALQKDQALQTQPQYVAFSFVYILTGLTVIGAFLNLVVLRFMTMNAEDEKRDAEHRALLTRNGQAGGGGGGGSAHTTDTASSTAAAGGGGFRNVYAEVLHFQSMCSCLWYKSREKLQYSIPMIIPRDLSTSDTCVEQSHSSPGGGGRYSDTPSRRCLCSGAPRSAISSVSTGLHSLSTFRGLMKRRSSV
KCNK9 block – KCNK9 potassium channel inhibitors, primary screen, HEK293 cells, thallium flux. FluxOR thallium flux fluorescence; active compounds read low. B-score at 10 µM. hit rate 1.2% among 310,000. Potassium channel subfamily K member 9 (Homo sapiens), Q9NPC2;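 active = ratio B-score over 3 SD below the library mean, with starting fluorescence within 5 SD of its mean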;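 also: negative B-score means less thallium flux so channel inhibition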
hERG protect – hERG rescue from dofetilide block, primary screen, cell-based, CHO-hERG, FluxOR thallium flux, dofetilide IC70. hit rate 0.51% among 310,000. activation (rescue from dofetilide block), less the hit threshold, % at 10 µM. AID 1511, 2009. dofetilide IC70 present. Voltage-gated inwardly rectifying potassium channel KCNH2 (Homo sapiens), Q12809;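 active = activation above the mean of controls blocked by dofetilide plus 5 SD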;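 also: thallium influx through hERG after potassium depolarization seen as dye fluorescence rise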
KCNQ1 inh – inhibitors of human KCNQ1 channel, primary screen, cell-based, thallium flux, high-throughput; Potassium voltage-gated channel subfamily KQT member 1 (Homo sapiens), P51787; CHO-K1 KCNQ1, FluxOR thallium flux fluorescence; active compounds read high; B-score at 10 µM; hit rate 1.3% among 310,000;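 active = compounds whose thallium flux B-score, printed positive for inhibition, exceeds three library SD while starting fluorescence stays within three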;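 also: channel opened by potassium depolarization with thallium stimulus after 20 min compound exposure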
KCNK3 inh conf – retest of human KCNK3 channel inhibitors, confirmation, CHO cells, FluxOR thallium flux, triplicate | ratio percent of control, % at 10 µM | hit rate 99% among 2,400 | shares compounds with KCNK3 block | FluxOR fluorescence; 0% buffer, 100% carvedilol maximal block;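 active = ratio percent of control, averaged over triplicates, above buffer control mean plus 5 SD, cut at about 64% in these data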;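 also: ratio is the fluorescence rise from min to max over baseline after thallium stimulus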
KCNK3 uninduced – thallium flux inhibition in non-induced cells, primary screen, counter-screen for KCNK3 inhibitor project, cell-based, non-induced KCNK3 line, FluxOR thallium, triplicate. shares compounds with KCNK3 block. non-induced KCNK3 parental cells; active compounds read low. thallium flux ratio (lower = more inhibition) at 10 µM. hit rate 40% among 2,400;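 active = thallium flux ratio, averaged over three wells, more than 5 SD below the buffer control mean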;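 also: host cells are CHO cells without KCNK3 induction; ratio is peak minus trough fluorescence over baseline then normalized to buffer controls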
* = called active by the depositor; i = inactive; · = not tested or not shown. Hits are enriched below; roughly 3.1% of the tested compounds scored in any of these assays.

SMILES | KCNQ1 act | KCNK3 block | KCNK9 block | hERG protect | KCNQ1 inh | KCNK3 inh conf | KCNK3 uninduced
COCCn1c(/C=C/c2ccccc2)nc2ccccc21 | i | -8.8* | i | -9 | i | 83* | i
CCOc1ccccc1NC(=O)c1ccccc1NC(=O)c1ccco1 | i | i | i | -10 | i | · | ·
O=C(Nc1cccc(-c2cn3c(n2)SCC3)c1)c1ccc2c(c1)OCO2 | i | -11* | i | -24 | i | 104* | i
CCc1cc(CNC(=O)c2cc(COc3ccc(C)nc3)on2)on1 | i | -9.4* | i | -6 | i | 0 | i
O=C(C1CCCCC1)N1CCN(c2ccnc3cc(Cl)ccc23)CC1 | i | -8.8* | i | -21 | i | 115* | i
O=C(/C=C/c1ccc(N2CCCCC2)c([N+](=O)[O-])c1)c1ccc(O)cc1 | i | -11* | -7.8* | -9 | i | 123* | i
O=C(c1ccccc1)c1nn(-c2cccc(Cl)c2)c2nc(-c3ccccc3)cc(=O)n12 | i | -21* | i | -8 | i | 118* | 0.15*
Cc1cc(NC(=O)c2cccc3c2C(=O)N(C2CCCCC2)C3)ccc1Br | i | i | i | -5 | i | · | ·
CNc1ccc(Br)cc(C(=O)/C=C/c2ccc(Cl)cc2Cl)c1=O | i | -9.7* | i | -18 | 10* | 117* | 0.12*
CCOc1ccccc1C(=O)NC(C)c1ccc2c(c1)OCO2 (stereo not given) | i | i | i | -10 | i | · | ·
O=C(Nc1ccccc1N1CCOCC1)C1(c2ccc(Cl)cc2)CCC1 | i | -11* | i | -12 | i | 100* | i
CC(C)Oc1ccc(C2NC(=O)c3ccccc3O2)cc1 (stereo not given) | i | i | i | 3 | i | · | ·
Cc1ccccc1N1CCN(CCN2C(=O)CC(=C3c4ccccc4-c4ccccc43)C2=O)CC1 | i | i | i | -14 | i | · | ·
CCOC(=O)c1cn(Cc2c(C)c(C)c(C)c(C)c2C)nn1 | i | i | i | -1 | i | · | ·
O=C(COC(=O)c1ccccc1)NC12CC3CC(CC(C3)C1)C2 | · | i | · | · | · | · | ·
Cn1c(SCc2ccccc2Br)nc2ccccc2c1=O | i | -9* | i | -11 | i | 134* | i
COc1cc(OC)c(NS(=O)(=O)c2cc(C(=O)OCC(=O)NCC3CCCO3)ccc2OC)cc1Cl (stereo not given) | i | i | i | -5 | i | · | ·
O=C(c1cccnc1)C1CCCN(Cc2nc(Cc3ccccc3F)no2)C1 (stereo not given) | i | i | i | -7 | i | · | ·
Nc1nc(SCc2cccc([N+](=O)[O-])c2)n[nH]1 | i | i | i | -4 | i | · | ·
CC(OC(=O)C1CCC1)C(=O)Nc1cc(Cl)cc(Cl)c1 (stereo not given) | i | -9* | i | -12 | i | 96* | i
COCCOC(=O)C1=C(C)N=C2SCCC(=O)N2C1/C=C/c1ccccc1 (stereo not given) | i | -13* | i | -6 | i | 105* | 0.16*
CCN(C(=O)CSc1nc2ccccc2c(=O)n1-c1cccc(C)c1)C1CCS(=O)(=O)C1 (stereo not given) | i | -11* | i | -15 | i | 100* | i
CCN1CC(C)(C)N(C(=O)c2ccccc2)CC1(C)C | · | i | · | · | · | · | ·
CCCN(CCC)CCNC(=O)c1cc2c(-c3ccccc3F)nn(C)c2s1 | i | i | i | -4 | i | · | ·
S=C(Nc1cccc(Cl)c1)NC1CC2CCCC(C1)N2C1CCCC1 (stereo not given) | i | i | i | -12 | i | · | ·
SMILES | KCNQ1 act | KCNK3 block | KCNK9 block | hERG protect | KCNQ1 inh | KCNK3 inh conf | KCNK3 uninduced
CCn1cnnc1SCC(=O)Nc1ccccc1C(=O)NC1CC1 | · | i | · | · | · | · | ·
COCC(=O)N1CCC(Oc2ccc(C(=O)N3CCN(C)C[C@@H]3C(C)C)cc2)CC1 | i | i | i | -9 | i | · | ·
CN(C)C(=O)c1ccc(NC(=O)c2ccccc2SCC(=O)N2CCCC2)cc1 | · | i | · | · | · | · | ·
CC(=O)Nc1cccc(NC(=O)CSc2ncc(-c3ccc(Cl)cc3)n2Cc2ccco2)c1 | i | -11* | i | -27 | 7* | 119* | 0.14*
Cc1n[nH]c(C)c1Sc1ccccc1N | i | i | i | 2 | i | · | ·
COc1ccc(N(CCCN2C(=O)c3cccc4cccc(c34)C2=O)C(=O)c2cccc(OC)c2)cc1 | i | i | i | -9 | i | · | ·
O=C(NC1CCCCCC1)C(=S)N1CCOCC1 | i | i | i | -10 | i | · | ·
Cc1cccc(-n2c(SCC(=O)N3CC(=O)Nc4ccccc43)nc3ccccc3c2=O)c1 | i | -10* | i | -15 | i | 100* | i
CCCC(C)C(=O)Nc1ccccc1C(=O)OCC (stereo not given) | i | i | i | -2 | i | · | ·
CC(CNC(=S)Nc1cc(F)cc(F)c1)CSc1ccc(Cl)cc1 (stereo not given) | i | -13* | i | -15 | 9* | 117* | 0.14*
CN1CCN(C2Cc3cc(Cl)ccc3Sc3cc(F)ccc32)CC1 (stereo not given) | i | -10* | i | -13 | i | 144* | i
N#Cc1cccc(C(c2nnnn2C2CCCC2)N2CCCCCC2)c1 (stereo not given) | i | -15* | -7.2* | -6 | i | 93* | i
CCSc1nc(-c2ccc(OC)cc2)ccc1C#N | i | -8.8* | i | -8 | i | 113* | i
Cc1ccc(S(=O)(=O)NCC(=O)N2CCCC2C(=O)O)cc1 (stereo not given) | i | i | i | -2 | i | · | ·
Cc1ccc(OC(=O)c2cccc(S(=O)(=O)N3CCCC3)c2)c(-n2nc3ccccc3n2)c1 | i | -9.3* | i | -6 | i | 110* | i
Fc1ccccc1C1c2cccn2CCN1C(=S)Nc1ccc(Br)cc1 (stereo not given) | i | -15* | i | -17 | 7* | 132* | 0.12*
O=C(CSc1nccc(=O)[nH]1)Nc1ccc(N2CCOCC2)cc1 | i | i | i | -1 | i | · | ·

Screens (PubChem BioAssay)
